ChEMBL document CHEMBL3351600, “Sulfur, selenium and tellurium pseudopeptides: synthesis and biological evaluation” (Bioorg Med Chem, 2014)

Tests used:
SK-MEL-2 = test: Growth inhibition of human SK-MEL-2 cells after 48 hrs; format: functional; settings: SK-MEL-2, 48 h
How it was run: (§1)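 NCI-60 human tumour cell line panel screen run at the US National Cancer Institute under its standard cytotoxicity protocol. It covers leukaemia, NSCLC, colon, CNS, melanoma, ovarian, renal, prostate and breast lines. An initial single-dose test was followed by five-dose testing with 48 h compound exposure.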

HOP-62 = test: Growth inhibition of human HOP62 cells after 48 hrs; format: functional; settings: HOP-62, 48 h; how it was run: as §1
NCI-H460 = test: Growth inhibition of human NCI-H460 cells after 48 hrs; format: functional; settings: NCI-H460, 48 h; how it was run: as §1
NCI-H226 = test: Growth inhibition of human NCI-H226 cells after 48 hrs; format: functional; settings: NCI-H226, 48 h; how it was run: as §1
MDA-MB-435 = test: Growth inhibition of human MDA-MB-435 cells after 48 hrs; format: functional; settings: MDA-MB-435, 48 h; how it was run: as §1
[1] = Growth inhibition of human NCI-ADR-RES cells after 48 hrs; format: functional; how it was run: as §1
DU-145 = test: Growth inhibition of human DU145 cells after 48 hrs; format: functional; settings: DU-145, 48 h; how it was run: as §1
Pseudomonas aeruginosa = test: Antimicrobial activity against Pseudomonas aeruginosa assessed as inhibition at 20 ug/6 mm disk after 1 to 2 days by agar diffusion assay; format: functional
How it was run: (§2)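 Standard agar diffusion: 6-mm paper disks loaded with 20 µg of compound were placed on inoculated plates. Inhibition-zone diameter (mm) was read after 1 and 2 days of growth.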

[2] = Growth inhibition of human EKVX cells after 48 hrs; format: functional; how it was run: as §1
MDA-MB-468 = test: Growth inhibition of human MDA-MB-468 cells after 48 hrs; format: functional; settings: MDA-MB-468, 48 h; how it was run: as §1
[3] = Growth inhibition of human HCT15 cells after 48 hrs; format: functional; settings: HCT-15, 48 h; how it was run: as §1
[4] = Growth inhibition of human RPMI8226 cells after 48 hrs; format: functional; settings: RPMI-8226, 48 h; how it was run: as §1
SF-268 = test: Growth inhibition of human SF268 cells after 48 hrs; format: functional; settings: SF-268, 48 h; how it was run: as §1
TK-10 = test: Growth inhibition of human TK10 cells after 48 hrs; format: functional; settings: TK-10, 48 h
How it was run: (§3)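 Run by the NCI 58-cell-line screen under its standard cytotoxicity protocol. Compounds were first tested at a single dose, then at five doses. Cells were exposed to compound for 48 h.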

Micrococcus luteus = test: Antimicrobial activity against Micrococcus luteus assessed as inhibition at 20 ug/6 mm disk after 1 to 2 days by agar diffusion assay; format: functional; how it was run: as §2
SW-620 = test: Growth inhibition of human SW620 cells after 48 hrs; format: functional; settings: SW-620, 48 h; how it was run: as §3
K562 = test: Growth inhibition of human K562 cells after 48 hrs; format: functional; settings: K562, 48 h; how it was run: as §1
M14 = test: Growth inhibition of human M14 cells after 48 hrs; format: functional; settings: M14, 48 h; how it was run: as §1
MDA-MB-231 = test: Growth inhibition of human MDA-MB-231 cells after 48 hrs; format: functional; settings: MDA-MB-231, 48 h; how it was run: as §1
[5] = Octanol-water partition coefficient, log P of the compound by HPLC analysis; format: physicochemical
How it was run: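 Lipophilicity was measured by reversed-phase HPLC on a Nucleosil C18 column with isocratic water/methanol (3:1) at 0.5 ml/min and UV detection at 230 and 245 nm. Dead time was set with thiourea (t0 0.728 min). Retention factor was k = (tR − t0)/t0, and log P came from a calibration against at least six reference compounds.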

[6] = Growth inhibition of human UO31 cells after 48 hrs; format: functional; settings: UO-31, 48 h; how it was run: as §3
[7] = Growth inhibition of human OVCAR5 cells after 48 hrs; format: functional; settings: OVCAR-5, 48 h; how it was run: as §1
[8] = Growth inhibition of human RXF393 cells after 48 hrs; format: functional; settings: RXF 393, 48 h; how it was run: as §1
Aspergillus niger = test: Antimicrobial activity against Aspergillus niger assessed as inhibition at 20 ug/6 mm disk after 1 to 2 days by agar diffusion assay; format: functional; how it was run: as §2
[9] = Growth inhibition of human OVCAR3 cells after 48 hrs; format: functional; settings: OVCAR-3, 48 h; how it was run: as §1
KM12 = test: Growth inhibition of human KM12 cells after 48 hrs; format: functional; settings: KM12, 48 h; how it was run: as §1
Candida albicans = test: Antimicrobial activity against Candida albicans assessed as inhibition at 20 ug/6 mm disk after 1 to 2 days by agar diffusion assay; format: functional; how it was run: as §2
A-431 = test: Cytotoxicity against human A431 cells assessed as cell viability after 24 hrs incubation by MTT assay; format: functional, cell-based; settings: A-431, 24 h
How it was run: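 Cell lines came from DSMZ; primary human fibroblasts served as non-cancer controls. Cells were grown in medium with 10% FCS, seeded at 50,000 cells/ml, and grown 2 days at 37 °C, 10% CO2. Serial dilutions were then added for 24 h. MTT (final 0.5 mg/ml) was added for 2 h. Formazan was pelleted, PBS-washed, dissolved in isopropanol/0.4% HCl and read at 590 nm. Two parallel experiments were run. IC50 was taken as the concentration giving 50% of untreated-control absorbance.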

HT-29 = test: Growth inhibition of human HT-29 cells after 48 hrs; format: functional; settings: HT-29, 48 h; how it was run: as §1
[10] = Growth inhibition of human SF295 cells after 48 hrs; format: functional; settings: SF-295, 48 h; how it was run: as §1
NCI-H322M = test: Growth inhibition of human NCI-H322M cells after 48 hrs; format: functional; settings: read-out: pLC50 (the source's name) (converted); how it was run: as §1
[11] = read-out: pLC50 (the source's name) (converted)

`COc1ccc(N(CC(=O)NCCC[Te]c2ccccc2)C(=O)c2ccccc2)cc1` showed a GI50 (SK-MEL-2) of 4.17 µM, a CC50 (SK-MEL-2; [11]) of over 100 µM and a TGI (SK-MEL-2; read-out: pTGI (converted)) of 15.1 µM. It also gave a GI50 (HOP-62) of 2.4 µM, a CC50 (HOP-62; [11]) of 18.2 µM and a TGI (HOP-62; read-out: pTGI (converted)) of 5.37 µM. It also gave a GI50 (NCI-H460) of 0.537 µM, a CC50 (NCI-H460; [11]) of 8.71 µM and a TGI (NCI-H460; read-out: pTGI (converted)) of 2.4 µM. The GI50 (NCI-H226) was 2.63 µM, the CC50 (NCI-H226; [11]) was 100 µM and the TGI (NCI-H226; read-out: pTGI (converted)) was 7.24 µM. The GI50 (MDA-MB-435) was 8.13 µM, the CC50 (MDA-MB-435; [11]) was over 100 µM and the TGI (MDA-MB-435; read-out: pTGI (converted)) was 30.2 µM. For the same compound, the GI50 [1] was 3.24 µM, the LC50 [1] was over 100 µM and the TGI ([1]; read-out: pTGI (converted)) was 10.7 µM. It also gave a GI50 (DU-145) of 3.89 µM, an LC50 (DU-145) of 64.6 µM and a TGI (DU-145; read-out: pTGI (converted)) of 13.8 µM. The “diameter of the inhibition zone (DIZ)” value (Pseudomonas aeruginosa) was 9 mm, the GI50 [2] was 4.07 µM and the CC50 [2, 11] was over 100 µM. It also gave a TGI ([2]; read-out: pTGI (converted)) of 5.25 µM, a GI50 (MDA-MB-468) of 4.27 µM and an LC50 (MDA-MB-468) of 56.2 µM. The TGI (MDA-MB-468; read-out: pTGI (converted)) was 17.8 µM, the GI50 [3] was 2.95 µM and the CC50 [3, 11] was over 100 µM. The TGI ([3]; read-out: pTGI (converted)) was 15.1 µM, the GI50 [4] was 3.16 µM and the CC50 [4, 11] was over 100 µM. The TGI ([4]; read-out: pTGI (converted)) was 19.1 µM, the GI50 (SF-268) was 3.16 µM and the CC50 (SF-268; [11]) was 66.1 µM. It also gave a TGI (SF-268; read-out: pTGI (converted)) of 10.7 µM, a GI50 (TK-10) of 3.89 µM and an LC50 (TK-10) of 69.2 µM. For the same compound, the TGI (TK-10; read-out: pTGI (converted)) was 11.5 µM, the “diameter of the inhibition zone (DIZ)” value (Micrococcus luteus) was 13 mm and the GI50 (SW-620) was 3.89 µM. It also gave a CC50 (SW-620; [11]) of 56.2 µM, a TGI (SW-620; read-out: pTGI (converted)) of 14.5 µM and a GI50 (K562) of 5.13 µM. The CC50 (K562; [11]) was over 100 µM, the TGI (K562; read-out: pTGI (converted)) was over 100 µM and the GI50 (M14) was 4.17 µM. It also gave a CC50 (M14; [11]) of 63.1 µM, a TGI (M14; read-out: pTGI (converted)) of 15.5 µM and a GI50 (MDA-MB-231) of 2.63 µM. For the same compound, the LC50 (MDA-MB-231) was over 100 µM, the TGI (MDA-MB-231; read-out: pTGI (converted)) was 4.79 µM and the logP [5] was 1.72. For the same compound, the GI50 [6] was 2.75 µM, the LC50 [6] was 95.5 µM and the TGI ([6]; read-out: pTGI (converted)) was 11 µM. It also gave a GI50 [7] of 3.8 µM, an LC50 [7] of 52.5 µM and a TGI ([7]; read-out: pTGI (converted)) of 11.5 µM. It also gave a GI50 [8] of 12 µM, an LC50 [8] of 75.9 µM and a TGI ([8]; read-out: pTGI (converted)) of 30.2 µM. The “diameter of the inhibition zone (DIZ)” value (Aspergillus niger) was 10 mm, the GI50 [9] was 5.75 µM and the CC50 [9, 11] was 56.2 µM. It also gave a TGI ([9]; read-out: pTGI (converted)) of 20 µM, a GI50 (KM12) of 3.16 µM and a CC50 (KM12; [11]) of 46.8 µM. The TGI (KM12; read-out: pTGI (converted)) was 11.7 µM, the “diameter of the inhibition zone (DIZ)” value (Candida albicans) was 0 mm and the IC50 (A-431) was 5 µM. The GI50 (HT-29) was 3.8 µM, the CC50 (HT-29; [11]) was over 100 µM and the TGI (HT-29; read-out: pTGI (converted)) was over 100 µM. It also gave a GI50 [10] of 1.7 µM, a CC50 [10, 11] of over 100 µM and a TGI ([10]; read-out: pTGI (converted)) of 8.13 µM. It also gave a CC50 (NCI-H322M) of over 100 µM.
